Assay results: ChEMBL document CHEMBL1152502, “Synthesis and antiproliferative activity of 2,4-disubstituted 6-aryl-7H-pyrrolo[3,2-d]pyrimidin-7-one 5-oxides” (2009)
Calls of active or inactive are those of the source. The rule behind the calls is not given here.

Columns and labels:
A2780 = assay: Antiproliferative activity against human A2780 cells after 48 hrs by SRB assay; type: functional; settings: A2780, 48 h
How it was run: (§1)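 RPMI 1640 with 5% heat-inactivated FCS and 2 mM L-glutamine at 37 °C, 5% CO2. Seeded at 15,000 (WiDr, T-47D, HeLa) or 10,000 (A2780, SW1573, HBL-100) cells/well. Drug added day 1 in triplicate dilutions; vehicle DMSO 0.25% v/v final. 48 h, then TCA fixation and SRB staining read at OD 492 nm, background-corrected. GI50 from NCI percentage-growth formulas using T0 and T; mean of two to six experiments with SD.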

HBL-100 [1] = assay: Antiproliferative activity against human HBL100 cells after 48 hrs by SRB assay; type: functional; settings: HBL-100, 48 h; how it was run: as §1
HeLa [2] = assay: Antiproliferative activity against human HeLa cells after 48 hrs by SRB assay; type: functional; how it was run: as §1
SW1573 [3] = assay: Antiproliferative activity against human SW1573 cells after 48 hrs by SRB assay; type: functional; settings: SW1573, 48 h; how it was run: as §1
T47D [4] = assay: Antiproliferative activity against human T47D cells after 48 hrs by SRB assay; type: functional; how it was run: as §1
WiDr [5] = assay: Antiproliferative activity against human WiDr cells after 48 hrs by SRB assay; type: functional; how it was run: as §1
HBL-100 [6] = assay: Cell cycle arrest in human HBL100 cells by accumulation at subG1 phase after 24 hrs by flow cytometry; type: functional, cell-based
How it was run: (§2)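 Cells seeded at 2.5–5 × 10^5 per well in six-well plates. After 24 h, compound added at three concentrations for a further 24 h; controls without drug. Cells trypsinized, fixed in ice-cold 70% ethanol overnight at −20 °C, treated with RNase (37 °C, 30 min, dark) and stained with propidium iodide. DNA content measured by flow cytometry, 25,000 cells/sample.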

HeLa [7] = assay: Cell cycle arrest in human HeLa cells by accumulation at subG1 phase after 24 hrs by flow cytometry; type: functional, cell-based; how it was run: as §2
SW1573 [8] = assay: Cell cycle arrest in human SW1573 cells by accumulation at subG1 phase after 24 hrs by flow cytometry; type: functional, cell-based; how it was run: as §2
T47D [9] = assay: Cell cycle arrest in human T47D cells by accumulation at subG1 phase after 24 hrs by flow cytometry; type: functional, cell-based; how it was run: as §2
WiDr [10] = assay: Cell cycle arrest in human WiDr cells by accumulation at subG1 phase after 24 hrs by flow cytometry; type: functional, cell-based; how it was run: as §2
HBL-100 [11] = assay: Cell cycle arrest in human HBL100 cells by increase in accumulation at G2/M phase at 2 uM after 24 hrs by flow cytometry; type: functional, cell-based; how it was run: as §2
T47D [12] = assay: Cell cycle arrest in human T47D cells by increase in accumulation at G2/M phase at 2 uM after 24 hrs by flow cytometry; type: functional, cell-based; how it was run: as §2
SW1573 [13] = assay: Cell cycle arrest in human SW1573 cells by increase in accumulation at G2/M phase at 2 uM after 24 hrs by flow cytometry; type: functional, cell-based; how it was run: as §2
HBL-100 [14] = assay: Cell cycle arrest in human HBL100 cells by decrease in accumulation at G1 phase at 2 uM after 24 hrs by flow cytometry; type: functional, cell-based; how it was run: as §2
T47D [15] = assay: Cell cycle arrest in human T47D cells by decrease in accumulation at G1 phase at 2 uM after 24 hrs by flow cytometry; type: functional, cell-based; how it was run: as §2
SW1573 [16] = assay: Cell cycle arrest in human SW1573 cells by decrease in accumulation at G1 phase at 2 uM after 24 hrs by flow cytometry; type: functional, cell-based; how it was run: as §2
HBL-100 [17] = assay: Cell cycle arrest in human HBL100 cells by decrease in accumulation at S phase at 2 uM after 24 hrs by flow cytometry; type: functional, cell-based; how it was run: as §2
T47D [18] = assay: Cell cycle arrest in human T47D cells by decrease in accumulation at S phase at 2 uM after 24 hrs by flow cytometry; type: functional, cell-based; how it was run: as §2
SW1573 [19] = assay: Cell cycle arrest in human SW1573 cells by decrease in accumulation at S phase at 2 uM after 24 hrs by flow cytometry; type: functional, cell-based; how it was run: as §2

Nc1nc(NCCN2CCCC2)nc2c1[N+]([O-])=C(c1ccccc1)C2=O
GI50 (A2780): 2.6 µM
GI50 (HBL-100 [1]): 1.8 µM
GI50 (HeLa [2]): 16 µM
GI50 (SW1573 [3]): 6.2 µM
GI50 (T47D [4]): 13 µM
GI50 (WiDr [5]): 14 µM

CSc1nc(NCc2ccccc2)c2c(n1)C(=O)C(c1ccccc1)=[N+]2[O-]
GI50 (A2780): 59 µM
GI50 (HBL-100 [1]): 27 µM
GI50 (HeLa [2]): 36 µM
GI50 (SW1573 [3]): 26 µM
GI50 (T47D [4]): 81 µM
GI50 (WiDr [5]): 79 µM

CN1CCN(c2nc(N)c3c(n2)C(=O)C(c2ccccc2)=[N+]3[O-])CC1
GI50 (A2780): 24 µM
GI50 (HBL-100 [1]): 18 µM
GI50 (HeLa [2]): > 100 µM
GI50 (SW1573 [3]): 23 µM
GI50 (T47D [4]): > 100 µM
GI50 (WiDr [5]): 46 µM

C[S+]([O-])c1nc(N)c2c(n1)C(=O)C(c1ccccc1)=[N+]2[O-] (centres undefined)
GI50 (A2780): 79 µM
GI50 (HBL-100 [1]): 32 µM
GI50 (HeLa [2]): > 100 µM
GI50 (SW1573 [3]): > 100 µM
GI50 (T47D [4]): > 100 µM
GI50 (WiDr [5]): > 100 µM

CN(C)CCCNc1nc(N)c2c(n1)C(=O)C(c1ccccc1)=[N+]2[O-]
GI50 (A2780): 2.3 µM
GI50 (HBL-100 [1]): 2 µM
GI50 (HeLa [2]): 20 µM
GI50 (SW1573 [3]): 2.1 µM
GI50 (T47D [4]): 16 µM
GI50 (WiDr [5]): 19 µM

Nc1ncnc2c1[N+]([O-])=C(c1ccccc1)C2=O
GI50 (A2780): 30 µM
GI50 (HBL-100 [1]): 72 µM
GI50 (HeLa [2]): > 100 µM
GI50 (SW1573 [3]): 85 µM
GI50 (T47D [4]): > 100 µM
GI50 (WiDr [5]): > 100 µM

COC(=O)CNc1nc(N)c2c(n1)C(=O)C(c1ccccc1)=[N+]2[O-]
GI50 (A2780): 1.9 µM
GI50 (HBL-100 [1]): 2.8 µM
GI50 (HeLa [2]): 19 µM
GI50 (SW1573 [3]): 12 µM
GI50 (T47D [4]): 14 µM
GI50 (WiDr [5]): 18 µM

Nc1nc(N2CCOCC2)nc2c1[N+]([O-])=C(c1ccccc1)C2=O
GI50 (A2780): 37 µM
GI50 (HBL-100 [1]): 22 µM
GI50 (HeLa [2]): 38 µM
GI50 (SW1573 [3]): 27 µM
GI50 (T47D [4]): 7.5 µM
GI50 (WiDr [5]): 20 µM

CCc1ccc(C2=[N+]([O-])c3c(N)nc(SC)nc3C2=O)cc1
GI50 (A2780): 54 µM
GI50 (HBL-100 [1]): 37 µM
GI50 (HeLa [2]): 80 µM
GI50 (SW1573 [3]): 37 µM
GI50 (T47D [4]): 43 µM
GI50 (WiDr [5]): 53 µM

Nc1nc(NCCc2ccccc2)nc2c1[N+]([O-])=C(c1ccccc1)C2=O
GI50 (A2780): 37 µM
GI50 (HBL-100 [1]): 17 µM
GI50 (HeLa [2]): > 100 µM
GI50 (SW1573 [3]): 22 µM
GI50 (T47D [4]): 41 µM
GI50 (WiDr [5]): 71 µM

CCc1ccc(C2=[N+]([O-])c3c(N)ncnc3C2=O)cc1
GI50 (A2780): 39 µM
GI50 (HBL-100 [1]): 54 µM
GI50 (HeLa [2]): 75 µM
GI50 (SW1573 [3]): 40 µM
GI50 (T47D [4]): 82 µM
GI50 (WiDr [5]): 70 µM

C=CCNc1nc(N)c2c(n1)C(=O)C(c1ccccc1)=[N+]2[O-]
GI50 (A2780): 1.9 µM
GI50 (HBL-100 [1]): 2.7 µM
GI50 (HeLa [2]): 7.6 µM
GI50 (SW1573 [3]): 6.8 µM
GI50 (T47D [4]): 2.8 µM
GI50 (WiDr [5]): 4.7 µM

CSc1nc(NCCN2CCOCC2)c2c(n1)C(=O)C(c1ccccc1)=[N+]2[O-]
GI50 (A2780): > 100 µM
GI50 (HBL-100 [1]): 24 µM
GI50 (HeLa [2]): > 100 µM
GI50 (SW1573 [3]): > 100 µM
GI50 (T47D [4]): > 100 µM
GI50 (WiDr [5]): > 100 µM

Nc1nc(N2CCCCCC2)nc2c1[N+]([O-])=C(c1ccccc1)C2=O
GI50 (A2780): 1.8 µM
GI50 (HBL-100 [1]): 1.4 µM
GI50 (HeLa [2]): 2 µM
GI50 (SW1573 [3]): 1.3 µM
GI50 (T47D [4]): 0.35 µM
GI50 (WiDr [5]): 1.8 µM
Activity (HBL-100 [6]): Dose-dependent effect
Activity (HeLa [7]): Dose-dependent effect
Activity (SW1573 [8]): Dose-dependent effect
Activity (T47D [9]): Dose-dependent effect
Activity (WiDr [10]): Dose-dependent effect
Activity (HBL-100 [11]): Active
Activity (T47D [12]): Active
Activity (SW1573 [13]): Active
Activity (HBL-100 [14]): Active
Activity (T47D [15]): Active
Activity (SW1573 [16]): Active
Activity (HBL-100 [17]): Active
Activity (T47D [18]): Active
Activity (SW1573 [19]): Active

Nc1nc(NCCN2CCOCC2)nc2c1[N+]([O-])=C(c1ccccc1)C2=O
GI50 (A2780): 2.9 µM
GI50 (HBL-100 [1]): 3.4 µM
GI50 (HeLa [2]): 15 µM
GI50 (SW1573 [3]): 14 µM
GI50 (T47D [4]): 17 µM
GI50 (WiDr [5]): 16 µM

Nc1nc(NCc2ccccc2)nc2c1[N+]([O-])=C(c1ccccc1)C2=O
GI50 (A2780): 3.7 µM
GI50 (HBL-100 [1]): 5.1 µM
GI50 (HeLa [2]): 29 µM
GI50 (SW1573 [3]): 30 µM
GI50 (T47D [4]): 4 µM
GI50 (WiDr [5]): 24 µM

CSc1nc2c(c(N3CCCC3)n1)[N+]([O-])=C(c1ccccc1)C2=O
GI50 (A2780): > 100 µM
GI50 (HBL-100 [1]): > 100 µM
GI50 (HeLa [2]): > 100 µM
GI50 (SW1573 [3]): > 100 µM
GI50 (T47D [4]): > 100 µM
GI50 (WiDr [5]): > 100 µM

Cc1ccc(C2=[N+]([O-])c3c(N)ncnc3C2=O)cc1
GI50 (A2780): > 100 µM
GI50 (HBL-100 [1]): > 100 µM
GI50 (HeLa [2]): > 100 µM
GI50 (SW1573 [3]): > 100 µM
GI50 (T47D [4]): > 100 µM
GI50 (WiDr [5]): > 100 µM

CSc1nc(N)c2c(n1)C(=O)C(c1ccc(C)cc1)=[N+]2[O-]
GI50 (A2780): 93 µM
GI50 (HBL-100 [1]): 28 µM
GI50 (HeLa [2]): > 100 µM
GI50 (SW1573 [3]): 31 µM
GI50 (T47D [4]): > 100 µM
GI50 (WiDr [5]): > 100 µM

Nc1nc(N2CCCCC2)nc2c1[N+]([O-])=C(c1ccccc1)C2=O
GI50 (A2780): 2.9 µM
GI50 (HBL-100 [1]): 1.7 µM
GI50 (HeLa [2]): 3.5 µM
GI50 (SW1573 [3]): 3.3 µM
GI50 (T47D [4]): 2.7 µM
GI50 (WiDr [5]): 3.7 µM
